Active and inactive are the calls of the source.
What was measured:
CAKI-1 [1] = assay: Cytotoxicity against human Caki1 cells by sulforhodamine B assay; type: functional
Summary of the method: (§1)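 Run at NCI in the DTP 60-cell-line human tumor panel by standard procedure. Compounds were first screened at a single concentration, then tested at five tenfold-spaced concentrations. GI50 is the concentration reducing treated-cell growth to half that of untreated controls; TGI is the concentration completely halting growth.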

[2] = system: Mycobacterium intracellulare; assay: Antimicrobial activity against Mycobacterium intracellular ATCC 23068 after 5 days by MABA assay; type: functional, organism-based; settings: ATCC 23068, 120 h
Summary of the method: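 M. intracellulare was tested by a modified Franzblau method. Samples were serially diluted in 20% DMSO/saline, run in duplicate, and inocula were adjusted by OD630. […] IC50 is 50% growth inhibition; MIC is the lowest concentration with no detectable growth.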

BT-549 = assay: Cytotoxicity against human BT549 cells assessed as cell growth at 8 uM by sulforhodamine B assay relative to control; type: functional; settings: read-out: Activity; summary of the method: as §1
MDA-MB-435 [3] = assay: Antitumor activity against human MDA-MB-435 cells xenografted in mouse assessed as tumor cell killing at 3.1 mg/kg, ip qd for 4 days by MTT assay; type: functional, organism-based; design: dose 3.1 mg/kg
SK-OV-3 = assay: Cytotoxicity against human SKOV3 cells assessed as cell growth at 80 uM by sulforhodamine B assay relative to control; type: functional; settings: read-out: Activity
MCF7 = assay: Cytotoxicity against human MCF7 cells assessed as cell growth at 80 nM by sulforhodamine B assay relative to control; type: functional; settings: read-out: Activity
U-251 [4] = assay: Antitumor activity against human U251 cells xenografted in mouse assessed as tumor cell killing at 3.1 mg/kg, ip qd for 4 days by MTT assay; type: functional, organism-based; design: dose 3.1 mg/kg
DU-145 = assay: Cytotoxicity against human DU145 cells by sulforhodamine B assay; type: functional
Summary of the method: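 Run by the NCI Developmental Therapeutics Program on its 60-line human tumour cell panel using the standard procedure. Compounds went through a single-concentration prescreen first, and those active by NCI criteria went on to a five-concentration growth-inhibition test. GI50 is the concentration that cuts growth of treated cells to half that of untreated control cells.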

A549 = assay: Cytotoxicity against human A549 cells assessed as cell growth at 8 uM by sulforhodamine B assay relative to control; type: functional; settings: read-out: Activity; summary of the method: as §1
SF-295 [5] = assay: Antitumor activity against human SF295 cells xenografted in mouse assessed as tumor cell killing at 3.1 mg/kg, ip qd for 4 days by MTT assay; type: functional, organism-based; design: dose 3.1 mg/kg
CAKI-1 [6] = assay: Cytotoxicity against human Caki1 cells assessed as cell growth at 80 uM by sulforhodamine B assay relative to control; type: functional; settings: read-out: Activity
SF-295 [7] = assay: Cytotoxicity against human SF295 cells assessed as cell growth at 80 uM by sulforhodamine B assay relative to control; type: functional; settings: read-out: Activity
M14 = assay: Cytotoxicity against human M14 cells by sulforhodamine B assay; type: functional; settings: for TGI: read-out: pTGI (converted)
Summary of the method: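 NCI Developmental Therapeutics Program 60-cell-line human tumor panel screen, run at NCI. A single-concentration pre-screen was followed by a five-concentration dose-response in 10-fold steps. GI50 is the concentration that reduces growth of treated cells to half that of untreated control cells. TGI is the concentration that completely halts growth.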

COLO 205 = assay: Cytotoxicity against human COLO205 cells assessed as cell growth at 80 nM by sulforhodamine B assay relative to control; type: functional; settings: read-out: Activity; summary of the method: as §1
NCI-H522 [8] = assay: Antitumor activity against human NCI-H522 cells xenografted in mouse assessed as tumor cell killing at 3.1 mg/kg, ip qd for 4 days by MTT assay; type: functional, organism-based; design: dose 3.1 mg/kg
OVCAR-5 [9] = assay: Antitumor activity against human OVCAR5 cells xenografted in mouse assessed as tumor cell killing at 3.1 mg/kg, ip qd for 4 days by MTT assay; type: functional, organism-based; design: dose 3.1 mg/kg
LOX IMVI = assay: Cytotoxicity against human LOXIMVI cells assessed as cell growth at 8 nM by sulforhodamine B assay relative to control; type: functional; settings: read-out: Activity
UACC-62 [10] = assay: Antitumor activity against human UACC62 cells xenografted in mouse assessed as tumor cell killing at 3.1 mg/kg, ip qd for 4 days by MTT assay; type: functional, organism-based; design: dose 3.1 mg/kg
SF-268 [11] = assay: Cytotoxicity against human SF268 cells assessed as cell growth at 800 nM by sulforhodamine B assay relative to control; type: functional; settings: read-out: Activity
CAKI-1 [12] = assay: Cytotoxicity against human Caki1 cells assessed as cell growth at 800 nM by sulforhodamine B assay relative to control; type: functional; settings: read-out: Activity
IGROV-1 [13] = assay: Cytotoxicity against human IGROV1 cells assessed as cell growth at 8 nM by sulforhodamine B assay relative to control; type: functional; settings: read-out: Activity
CAKI-1 [14] = assay: Cytotoxicity against human Caki1 cells assessed as cell growth at 80 nM by sulforhodamine B assay relative to control; type: functional; settings: read-out: Activity
U-251 [15] = assay: Cytotoxicity against human U251 cells assessed as cell growth at 80 nM by sulforhodamine B assay relative to control; type: functional; settings: read-out: Activity
786-0 = assay: Cytotoxicity against human 786-0 cells assessed as cell growth at 80 nM by sulforhodamine B assay relative to control; type: functional; settings: read-out: Activity; summary of the method: as §1
SNB-19 = assay: Cytotoxicity against human SNB19 cells assessed as cell growth at 800 nM by sulforhodamine B assay relative to control; type: functional; settings: read-out: Activity
IGROV-1 [16] = assay: Cytotoxicity against human IGROV1 cells assessed as cell growth at 80 uM by sulforhodamine B assay relative to control; type: functional; settings: read-out: Activity
CCRF-CEM [17] = assay: Cytotoxicity against human CCRF-CEM cells assessed as cell growth at 80 nM by sulforhodamine B assay relative to control; type: functional; settings: read-out: Activity
UACC-62 [18] = assay: Antitumor activity against human UACC62 cells xenografted in mouse assessed as tumor cell killing at 2.35 mg/kg, ip qd for 4 days by MTT assay; type: functional, organism-based; design: dose 2.35 mg/kg
MDA-MB-435 [19] = assay: Antitumor activity against human MDA-MB-435 cells xenografted in mouse assessed as tumor cell killing at 2.35 mg/kg, ip qd for 4 days by MTT assay; type: functional, organism-based; design: dose 2.35 mg/kg
NCI-H522 [20] = assay: Antitumor activity against human NCI-H522 cells xenografted in mouse assessed as tumor cell killing at 2.35 mg/kg, ip qd for 4 days by MTT assay; type: functional, organism-based; design: dose 2.35 mg/kg
CCRF-CEM [21] = assay: Cytotoxicity against human CCRF-CEM cells assessed as cell growth at 8 nM by sulforhodamine B assay relative to control; type: functional; settings: read-out: Activity
SF-268 [22] = assay: Cytotoxicity against human SF268 cells assessed as cell growth at 80 uM by sulforhodamine B assay relative to control; type: functional; settings: read-out: Activity
SR = assay: Cytotoxicity against human SR cells assessed as cell growth at 80 uM by sulforhodamine B assay relative to control; type: functional; settings: read-out: Activity
U-251 [23] = assay: Antitumor activity against human U251 cells xenografted in mouse assessed as tumor cell killing at 2.35 mg/kg, ip qd for 4 days by MTT assay; type: functional, organism-based; design: dose 2.35 mg/kg
OVCAR-5 [24] = assay: Antitumor activity against human OVCAR5 cells xenografted in mouse assessed as tumor cell killing at 2.35 mg/kg, ip qd for 4 days by MTT assay; type: functional, organism-based; design: dose 2.35 mg/kg
SF-295 [25] = assay: Antitumor activity against human SF295 cells xenografted in mouse assessed as tumor cell killing at 2.35 mg/kg, ip qd for 4 days by MTT assay; type: functional, organism-based; design: dose 2.35 mg/kg

SMILES | IC50 [2] | MBC [2] | MIC [2] | growth at 8 µM (BT-549) | growth at 80 µM (SK-OV-3) | growth at 0.08 µM (MCF7) | LC50 (DU-145) | GI50 (DU-145; read-out: GI50) | TGI (DU-145; read-out: TGI) | GI50 (DU-145; read-out: pGI50 (converted)) | TGI (DU-145; read-out: pTGI (converted)) | growth at 8 µM (A549) | growth at 80 µM (SF-295 [7]) | GI50 (M14) | TGI (M14) | growth at 0.08 µM (COLO 205) | growth at 0.008 µM (LOX IMVI) | growth at 0.8 µM (SF-268 [11]) | growth at 0.008 µM (IGROV-1 [13]) | growth at 0.08 µM (U-251 [15]) | also measured
C/C=C1\NC(=O)[C@H](Cc2ccccc2)NC(=O)[C@@H](C(C)C)NC(=O)[C@@H]([C@@H](C)CC)NC(=O)[C@H](NC(=O)[C@H](NC(=O)[C@H](CCCNCc2ccc(F)c(C)c2)NC(=O)[C@H]2CCCN2C(=O)[C@H](NC(=O)[C@@H](NC(=O)[C@@H](NC(=O)[C@H](NC(=O)CCCC(C)C)C(C)C)[C@@H](C)O)C(C)C)C(C)C)[C@@H](C)CC)[C@@H](C)OC(=O)[C@H](C(C)C)NC1=O | > 20 µM | > 20 µM | > 20 µM | -88% | -75% | 101% | 0.468 µM | 0.123 µM | 0.24 µM | 0.123 µM | 0.24 µM | -64% | -35% | 1.35 µM | 2.4 µM | 90% | 96% | 63% | 104% | 100% | GI50 (CAKI-1 [1]): 1.45 µM; CC50 (CAKI-1 [1]; read-out: pLC50 (the source's name) (converted)): 4.79 µM; TGI (CAKI-1 [1]; read-out: pTGI (converted)): 2.63 µM; Activity (MDA-MB-435 [3]): inactive; Activity (U-251 [4]): inactive; Activity (SF-295 [5]): inactive; growth at 80 µM (CAKI-1 [6]): -56%; Activity (NCI-H522 [8]): inactive; Activity (OVCAR-5 [9]): inactive; Activity (UACC-62 [10]): inactive; growth at 0.8 µM (CAKI-1 [12]): 103%; growth at 0.08 µM (CAKI-1 [14]): 150%; growth at 0.08 µM (786-0): 97%; growth at 0.8 µM (SNB-19): 90%; growth at 80 µM (IGROV-1 [16]): -26%
C/C=C1\NC(=O)[C@H](Cc2ccccc2)NC(=O)[C@@H](C(C)C)NC(=O)[C@@H]([C@@H](C)CC)NC(=O)[C@H](NC(=O)[C@H](NC(=O)[C@H](CCCNCc2ccc(N3CCOCC3)cc2)NC(=O)[C@H]2CCCN2C(=O)[C@H](NC(=O)[C@@H](NC(=O)[C@@H](NC(=O)[C@H](NC(=O)CCCC(C)C)C(C)C)[C@@H](C)O)C(C)C)C(C)C)[C@@H](C)CC)[C@@H](C)OC(=O)[C@H](C(C)C)NC1=O | > 20 µM | > 20 µM | > 20 µM | -66% | -23% | 107% | 0.513 µM | 0.128 µM | 0.257 µM | 0.129 µM | 0.257 µM | -65% | -33% | 1.41 µM | 2.57 µM | 95% | 95% | 90% | 104% | 103% | growth at 0.08 µM (CCRF-CEM [17]): 123%; Activity (UACC-62 [18]): inactive; Activity (MDA-MB-435 [19]): inactive; Activity (NCI-H522 [20]): inactive; growth at 0.008 µM (CCRF-CEM [21]): 122%; LC50 (M14): 4.68 µM; growth at 80 µM (SF-268 [22]): 18%; growth at 80 µM (SR): -7%; Activity (U-251 [23]): inactive; growth at 0.08 µM (786-0): 93%; Activity (OVCAR-5 [24]): inactive; growth at 0.8 µM (SNB-19): 90%; growth at 80 µM (IGROV-1 [16]): -30%; Activity (SF-295 [25]): inactive
